Measured values reported in ChEMBL document CHEMBL1125255, “Romazarit: a potential disease-modifying antirheumatic drug” (J Med Chem, 1991).
Values belong to the molecule of their own block, whether it stands above or below them.

Key:
[1] = system: Rattus norvegicus; assay: Compound was evaluated in developing adjuvant arthritis model rats for its effect on paw edema.; format: functional; design: concentration or dose not given beside the values
Summary of the method: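 Female Allen and Hanbury hooded rats, five per group. Right hind paw injected sc on day 0 with heat-killed M. tuberculosis in paraffin oil (5 mg/mL). Compounds given orally as sodium salts in water. Paw volumes of both hind paws measured days 1–4, 1 h after dosing. Percent inhibition taken from area under the curve of the between-paw volume difference.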

[2] = species on record: Rattus norvegicus; assay: Percent decrease in serum haptoglobin evaluated in a developing adjuvant arthritis model rats.
[3] = system: Rattus norvegicus; assay: Hepatic effect assessed by increase in liver weight after 14 days of dosing at 60 mg/kg orally.; format: functional
Summary of the method: (§1)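 Type II collagen arthritis rats, eight per group, daily oral dosing as sodium salts in water for 14 days. Liver weight recorded at termination and expressed as percentage change versus normal animals.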

[4] = system: Rattus norvegicus; assay: Radiographic change was judged in the area of the tarsus region, using an arbitrary scoring system upon termination of the test (14 days dosing of 60 mg/kg) in a model of type II collagen arthritis in the rat.; format: functional; details: 336 h
Summary of the method: (§2)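 Type II collagen arthritis rats, eight per group, oral sodium salts daily from grouping (day 1). Hind limbs X-rayed post mortem. Tibia/talus and tarsus damage scored 0–3 per foot by two observers and averaged; left and right summed (max 6). Compared with arthritic controls by Mann–Whitney U test.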

[5] = system: Rattus norvegicus; assay: Radiographic change was judged in the area of the talus joint, using an arbitrary scoring system upon termination of the test (14 days dosing of 60 mg/kg) in a model of type II collagen arthritis in the rat.; format: functional; details: 336 h; summary of the method: as §2
[6] = molecular target: Prostaglandin G/H synthase 1 (Ovis aries) (UniProt P05979); assay: Inhibition of prostaglandin synthetase in sheep seminal vesicle
[7] = system: Rattus norvegicus; assay: Hepatic effect assessed by increase in catalase levels after 14 days of dosing at 60 mg/kg orally.; format: functional
Summary of the method: (§3)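 Type II collagen arthritis rats, eight per group, given oral sodium salts daily for 14 days. At termination liver homogenized in ice-cold 0.25 M sucrose and spun 2000 rpm 10 min. Catalase followed by decline in A240 from H2O2 breakdown, expressed as first-order rate constant K. Result given as % change versus normals.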

[8] = Partition coefficient (logP); format: physicochemical; details: octanol/water
Summary of the method: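 Compound dissolved in disodium hydrogen phosphate/citric acid buffer pH 7.4 and partitioned against equal volume octan-1-ol. Buffer-phase UV absorbance read before and after partitioning near λmax. P′ from the octanol:buffer absorbance ratio.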

[9] = system: Rattus norvegicus; assay: Radiographic change was judged in the area of the tarsus region, using an arbitrary scoring system upon termination of the test (14 days dosing of 20 mg/kg)in a model of type II collagen arthritis in the rat.; format: functional; details: 336 h; summary of the method: as §2
[10] = system: Rattus norvegicus; assay: Plasma level in type II collagen arthritis model after 14 days of dosing at 20 mg/kg.; format: functional, organism-based; design: dose 20 mg/kg
Summary of the method: (§4)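 Type II collagen arthritis rats dosed orally for 14 days. Plasma drug level measured by reverse-phase C-18 HPLC with UV detection at 282 nm.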

[11] = […] level determined in rat type II collagen arthritis model after 14 days dosing of 60 mg/kg.; format: functional
Summary of the method: (§5)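 Rat type II collagen arthritis, eight rats per group, daily oral dosing as sodium salts in water for 14 days. Plasma haptoglobin determined at termination and compared with normal and arthritic controls by Student's t test.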

[12] = system: Rattus norvegicus; assay: Radiographic change was judged in the area of the talus joint, using an arbitrary scoring system upon termination of the test (14 days dosing of 20 mg/kg)in a model of type II collagen arthritis in the rat.; format: functional; details: 336 h; summary of the method: as §2
[13] = system: Rattus norvegicus; assay: Radiographic change was judged in the area of the talus joint, using an arbitrary scoring system upon termination of the test (14 days dosing of 40 mg/kg)in a model of type II collagen arthritis in the rat.; format: functional; details: 336 h; summary of the method: as §2
[14] = […] level determined in rat type II collagen arthritis model after 14 days dosing of 100 mg/kg.; format: functional; summary of the method: as §5
[15] = system: Rattus norvegicus; assay: Radiographic change was judged in the area of the tarsus region, using an arbitrary scoring system upon termination of the test (14 days dosing of 100 mg/kg)in a model of type II collagen arthritis in the rat.; format: functional; details: 336 h; summary of the method: as §2
[16] = molecular target: Prostaglandin G/H synthase 1 (Ovis aries) (UniProt P05979); assay: Inhibition of prostaglandin synthetase in sheep seminal vesicle; remark: listed apart in the source
[17] = species on record: Homo sapiens; assay: Inhibition of human PGE-2 production.; format: functional
Summary of the method: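 Human blood mononuclear cells from healthy volunteers stimulated with 2.5 μg/mL phytohaemagglutinin and incubated 24 h with compound (sodium salt). PGE2 measured by RIA.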

[18] = system: Rattus norvegicus; assay: Radiographic change was judged in the area of the tarsus region, using an arbitrary scoring system upon termination of the test (14 days dosing of 40 mg/kg)in a model of type II collagen arthritis in the rat.; format: functional; details: 336 h; summary of the method: as §2
[19] = […] level determined in rat type II collagen arthritis model after 14 days dosing of 40 mg/kg.; format: functional; summary of the method: as §5
[20] = system: Rattus norvegicus; assay: Radiographic change was judged in the area of the talus joint, using an arbitrary scoring system upon termination of the test (14 days dosing of 60 mg/kg)in a model of type II collagen arthritis in the rat.; format: functional; details: 336 h; summary of the method: as §2
[21] = molecular target: T1, Cyclooxygenase (Rattus norvegicus, UniProt P35355+Q63921); assay: Inhibition of prostaglandin synthetase in rat renal medulla; format: functional, tissue-based
T1 sequence (P35355 whole entry): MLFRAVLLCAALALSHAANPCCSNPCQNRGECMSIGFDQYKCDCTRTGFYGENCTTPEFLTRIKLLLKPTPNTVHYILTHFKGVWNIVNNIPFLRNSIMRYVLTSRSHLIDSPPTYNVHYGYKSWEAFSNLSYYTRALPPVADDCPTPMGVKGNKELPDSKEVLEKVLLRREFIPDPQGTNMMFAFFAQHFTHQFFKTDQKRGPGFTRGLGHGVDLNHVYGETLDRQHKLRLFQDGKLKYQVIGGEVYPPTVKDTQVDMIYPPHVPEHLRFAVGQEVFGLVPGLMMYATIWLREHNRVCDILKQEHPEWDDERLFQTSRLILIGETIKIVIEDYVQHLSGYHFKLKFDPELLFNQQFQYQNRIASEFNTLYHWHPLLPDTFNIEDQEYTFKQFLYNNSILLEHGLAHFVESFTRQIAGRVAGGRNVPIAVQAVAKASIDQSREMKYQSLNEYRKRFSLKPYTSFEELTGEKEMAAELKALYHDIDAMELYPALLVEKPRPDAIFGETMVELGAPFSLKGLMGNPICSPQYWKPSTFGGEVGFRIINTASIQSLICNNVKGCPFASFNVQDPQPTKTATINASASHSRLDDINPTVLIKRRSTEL
T1 sequence (Q63921 whole entry): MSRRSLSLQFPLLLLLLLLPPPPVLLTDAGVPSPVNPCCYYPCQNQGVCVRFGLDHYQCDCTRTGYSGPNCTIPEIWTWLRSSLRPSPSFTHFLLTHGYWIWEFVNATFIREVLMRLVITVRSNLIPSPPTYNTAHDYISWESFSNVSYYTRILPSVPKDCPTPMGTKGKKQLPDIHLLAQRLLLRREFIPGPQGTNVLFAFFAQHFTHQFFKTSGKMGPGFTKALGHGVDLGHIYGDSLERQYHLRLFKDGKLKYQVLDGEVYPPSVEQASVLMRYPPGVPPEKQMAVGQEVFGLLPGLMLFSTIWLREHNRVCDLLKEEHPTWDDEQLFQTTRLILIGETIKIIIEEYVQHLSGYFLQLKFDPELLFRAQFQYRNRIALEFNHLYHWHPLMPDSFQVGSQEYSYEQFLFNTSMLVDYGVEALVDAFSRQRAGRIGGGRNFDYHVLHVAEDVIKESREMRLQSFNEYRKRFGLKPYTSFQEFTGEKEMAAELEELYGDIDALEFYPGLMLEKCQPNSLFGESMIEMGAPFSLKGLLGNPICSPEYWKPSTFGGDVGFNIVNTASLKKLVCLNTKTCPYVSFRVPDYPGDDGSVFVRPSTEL
Summary of the method: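 Same cyclooxygenase protocol run on rat renal medulla homogenate: 5 min 30 °C preincubation with glutathione 1 mM and adrenaline 625 μM. Prostaglandin/thromboxane area compared with the no-drug control.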

[22] = system: Rattus norvegicus; assay: Hepatic effect assessed by increase in catalase levels after 14 days of dosing at 100 mg/kg orally.; format: functional; summary of the method: as §3
[23] = system: Rattus norvegicus; assay: Plasma level in type II collagen arthritis model after 14 days of dosing at 60 mg/kg.; format: functional, organism-based; design: dose 60 mg/kg; summary of the method: as §4
[24] = system: Rattus norvegicus; assay: Hepatic effect assessed by increase in liver weight after 14 days of dosing at 40 mg/kg orally.; format: functional; summary of the method: as §1
[25] = system: Rattus norvegicus; assay: Plasma level in type II collagen arthritis model after 14 days of dosing at 40 mg/kg.; format: functional, organism-based; design: dose 40 mg/kg; summary of the method: as §4
[26] = system: Rattus norvegicus; assay: Hepatic effect assessed by increase in catalase levels after 14 days of dosing at 20 mg/kg orally.; format: functional; summary of the method: as §3
[27] = […] level determined in rat type II collagen arthritis model after 14 days dosing of 20 mg/kg.; format: functional; summary of the method: as §5
[28] = system: Rattus norvegicus; assay: Plasma level in type II collagen arthritis model after 14 days of dosing at 100 mg/kg.; format: functional, organism-based; design: dose 100 mg/kg; summary of the method: as §4
[29] = system: Rattus norvegicus; assay: Hepatic effect assessed by increase in catalase levels after 14 days of dosing at 40 mg/kg orally.; format: functional; summary of the method: as §3
[30] = system: Rattus norvegicus; assay: Hepatic effect assessed by increase in liver weight after 14 days of dosing at 20 mg/kg orally.; format: functional; summary of the method: as §1
[31] = system: Rattus norvegicus; assay: Radiographic change was judged in the area of the talus joint, using an arbitrary scoring system upon termination of the test (14 days dosing of 100 mg/kg)in a model of type II collagen arthritis in the rat.; format: functional; details: 336 h; summary of the method: as §2
[32] = system: Rattus norvegicus; assay: Hepatic effect assessed by increase in liver weight after 14 days of dosing at 100 mg/kg orally.; format: functional; summary of the method: as §1
[33] = system: Rattus norvegicus; assay: Radiographic change was judged in the area of the tarsus region, using an arbitrary scoring system upon termination of the test (14 days dosing of 60 mg/kg)in a model of type II collagen arthritis in the rat.; format: functional; details: 336 h; summary of the method: as §2

Sequence of Prostaglandin G/H synthase 1 (Ovis aries) (P05979 whole entry, looked up): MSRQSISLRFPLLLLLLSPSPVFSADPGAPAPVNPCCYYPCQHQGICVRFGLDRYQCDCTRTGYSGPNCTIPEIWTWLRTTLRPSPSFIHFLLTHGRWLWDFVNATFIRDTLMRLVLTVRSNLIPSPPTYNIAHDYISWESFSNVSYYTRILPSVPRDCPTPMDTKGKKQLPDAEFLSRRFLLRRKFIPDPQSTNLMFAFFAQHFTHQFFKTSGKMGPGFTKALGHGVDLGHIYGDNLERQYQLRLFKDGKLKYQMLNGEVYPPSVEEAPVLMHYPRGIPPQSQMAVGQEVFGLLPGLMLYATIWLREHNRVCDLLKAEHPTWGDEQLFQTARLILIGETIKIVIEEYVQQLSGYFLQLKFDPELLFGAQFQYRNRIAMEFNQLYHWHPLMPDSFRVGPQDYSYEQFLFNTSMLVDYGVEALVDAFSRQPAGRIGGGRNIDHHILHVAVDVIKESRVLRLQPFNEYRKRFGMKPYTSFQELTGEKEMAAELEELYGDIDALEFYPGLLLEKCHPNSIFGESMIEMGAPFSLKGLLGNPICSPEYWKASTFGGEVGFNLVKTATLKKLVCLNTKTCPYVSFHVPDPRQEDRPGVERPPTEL

IC50 [6]: 950 µM | logP [8]: 1.52
Compound: CC(C)(OCc1ccc(-c2ccc(Cl)cc2)cc1)C(=O)O [CLOBUZARIT]
Inhibition [1]: 48% | Decrease [2]: 31% | Change [3]: 19% | inhibition in vivo at 60 mg/kg [4]: 41% | inhibition in vivo at 60 mg/kg [5]: 64% | Change [7]: 164%

IC50 [16]: 6500 µM | IC50 [17]: > 400 µM | IC50 [21]: > 300 µM | logP [8]: 0.34
Compound: Cc1nc(-c2ccc(Cl)cc2)oc1COC(C)(C)C(=O)O [ROMAZARIT]
inhibition in vivo at 20 mg/kg [9]: 7% | Plasma level [10]: 64 µg/mL | Haptoglobin [11]: 0.32 g/L | inhibition in vivo at 20 mg/kg [12]: 33% | inhibition in vivo at 40 mg/kg [13]: 40% | Haptoglobin [14]: 0.34 g/L | inhibition in vivo at 100 mg/kg [15]: 56% | inhibition in vivo at 40 mg/kg [18]: 35% | Inhibition [1]: 73% | Haptoglobin [19]: 0.43 g/L | Decrease [2]: 26% | Change [3]: 4% | inhibition in vivo at 60 mg/kg [20]: 63% | Change [22]: 19% | Plasma level [23]: 172 µg/mL | Change [24]: -3% | Plasma level [25]: 102 µg/mL | Change [26]: -51% | Haptoglobin [27]: 0.31 g/L | Plasma level [28]: 267 µg/mL | Change [29]: -34% | Change [7]: -7% | Change [30]: -5% | inhibition in vivo at 100 mg/kg [31]: 82% | Change [32]: 13% | inhibition in vivo at 60 mg/kg [33]: 46%
